Source: PubChem (several laboratories)
This is a sample that favours compounds with a hit; in the whole collection about 12% have one here.
PKD1 inh: inhibitors of human PKD1 kinase | Q15139 | hit rate 0.056% among 200,000 | PKD1 kinase fluorescence polarization assay | AID 797 | inhibition, % (test concentration not listed)
Target sequence (Q15139 whole entry, looked up): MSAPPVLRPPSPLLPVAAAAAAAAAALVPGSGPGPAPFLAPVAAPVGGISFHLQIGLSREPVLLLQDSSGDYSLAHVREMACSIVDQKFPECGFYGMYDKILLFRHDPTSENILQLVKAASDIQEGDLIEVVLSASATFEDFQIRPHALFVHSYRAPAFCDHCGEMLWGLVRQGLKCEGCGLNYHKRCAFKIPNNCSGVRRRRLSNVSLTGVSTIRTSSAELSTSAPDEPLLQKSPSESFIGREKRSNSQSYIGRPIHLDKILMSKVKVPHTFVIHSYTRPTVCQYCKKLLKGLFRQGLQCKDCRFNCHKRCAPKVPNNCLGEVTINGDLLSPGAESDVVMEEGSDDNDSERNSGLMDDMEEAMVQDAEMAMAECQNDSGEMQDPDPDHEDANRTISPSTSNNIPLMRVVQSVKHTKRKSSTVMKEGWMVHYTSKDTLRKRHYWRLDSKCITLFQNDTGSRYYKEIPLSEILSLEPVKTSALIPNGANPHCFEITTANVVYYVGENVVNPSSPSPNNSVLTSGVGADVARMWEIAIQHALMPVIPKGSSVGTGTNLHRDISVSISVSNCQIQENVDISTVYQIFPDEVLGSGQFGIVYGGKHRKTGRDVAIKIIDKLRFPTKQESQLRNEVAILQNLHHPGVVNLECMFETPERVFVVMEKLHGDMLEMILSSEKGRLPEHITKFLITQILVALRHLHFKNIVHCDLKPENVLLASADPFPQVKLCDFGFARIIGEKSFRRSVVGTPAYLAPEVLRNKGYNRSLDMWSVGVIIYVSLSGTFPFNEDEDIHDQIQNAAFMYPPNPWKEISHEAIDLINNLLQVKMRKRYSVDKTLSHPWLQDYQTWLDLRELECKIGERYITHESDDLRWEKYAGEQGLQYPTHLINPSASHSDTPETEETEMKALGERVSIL
Arbovirus inh: antivirals against arbovirus infection; arbovirus infection cell-based antiviral screen; inhibition, % at 10 µM; hit rate 0.37% among 200,000; in the data active means inhibition above about 30%
Wee1 degr inh: blocks degradation of human Wee1 kinase; reporter increase, % at 5 µM; HeLa Luc-Wee1K328M stability, luciferase luminescence; 100% = proteasome inhibitor MG132 effect; hit rate 1.2% among 220,000;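 active means activation above the mean of all tested compounds plus 3 SD, set per screening run, cut at about 8.8% in these data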;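 further: cells exposed to compound for 20 h before luminescence read; 0% = DMSO alone and 100% = MG132 at 30 µM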
Lmaj promast: Leishmania major promastigote growth inhibition. hit rate 9% among 200,000. Leishmania major promastigotes, resazurin fluorescence viability. inhibition, % at 10 µM;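 further: promastigotes grown with compound for 44 hours at 28 °C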
CHOP inhibitor: blocks CHOP induction under ER stress. CHO-K1 CHOP-promoter luciferase, tunicamycin-induced, 15-18 h. inhibition, % at 10 µM. hit rate 3.8% among 220,000. AID 2732;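 active means compounds that reduced the stress-induced luciferase reporter signal by more than about 70% of percent inhibition, limit read from the data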;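 further: 0% = tunicamycin plus vehicle and 100% = wells without tunicamycin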
Rad51 HR inh: blocks human Rad51 in homologous recombination | Q06609 | hRad51 DNA strand exchange, fluorescence dequenching | inhibition, % at 10 µM | hit rate 0.085% among 200,000;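 active means inhibition above 40% at the single screening dose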;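 further: 0% = DMSO control wells and 100% = blanks with heterologous ssDNA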
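System: human Rad51 nucleoprotein filaments preassembled on unlabelled ssDNA. Reagent: labelled 47-mer dsDNA for strand exchange. Schedule: 30-min compound preincubation and 15-min exchange, both room temperature. Measured by: FRET fluorescence dequenching, excitation 485 nm, emission 520 nm. Read-out: Fluorescence-based percent inhibition, control- and blank-normalised. Benchmarks: plate controls and plate blanks.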
* = called active by the depositor; . = no result shown. Unless noted, no stated cut-off is given here; in the data, active means inhibition above about 50%; inactive means the rest.

SMILES	PKD1 inh	Arbovirus inh	Wee1 degr inh	Lmaj promast	CHOP inhibitor	Rad51 HR inh
Cc1ccccc1C1NC(=S)NC2=C1C(=O)CCC2 (stereo unspecified)	6	-4	3	-5	9	-40
N#C/C(=C\c1ccc(N2CCOCC2)c([N+](=O)[O-])c1)c1nc2ccccc2[nH]1	4	5	-1	36	53	-7
CCOC(=O)C(C)n1cnc2sc3c(c2c1=O)CCC3 (stereo unspecified)	-7	17	0	-7	14	4
CCOc1ccc(OCCSc2nnnn2C2CCCCC2)cc1	-10	-8	-2	-5	80*	.
CCOC(=O)N1CCN(CC(O)COc2c(C)cccc2C)CC1 (stereo unspecified)	4	11	1	-2	10	0
CC(NC(=S)NCCCN1CCOCC1)C12CC3CC(CC(C3)C1)C2 (stereo unspecified)	1	-8	-2	86*	7	3
Cn1c(NC(=O)/C=C/c2ccc(Cl)c(Cl)c2)cc(=O)n(C)c1=O	-4	-6	3	-5	-65	0
CCN(CCCNC(=O)C1CCC(=O)N1Cc1ccc(F)cc1)c1cccc(C)c1 (stereo unspecified)	0	-8	0	-2	6	-1
O=S(=O)(NC1=NCCCCC1)c1ccccc1Cl	.	.	0	.	-3	8
Cc1ccc2nc(C)cc(Nc3ccc4c(c3)OCCO4)c2c1	2	-25	-1	100*	9	7
Oc1c(C(Nc2cccc(C(F)(F)F)c2)c2ccncc2)ccc2cccnc12 (stereo unspecified)	-3	-18	-2	100*	37	1
C=C1CCN(c2ccc(C(=O)NCc3ccc(OC)cc3)cc2[N+](=O)[O-])CC1	.	.	.	.	.	5
COc1ccc(C2CC(c3cccs3)=Nc3ccccc3S2)cc1 (stereo unspecified)	2	-10	-1	64*	-6	4
O=C(Nc1nc2ccccc2s1)C1CCCO1 (stereo unspecified)	-6	8	5	0	-27	-1
O=C(CNc1ccccc1)N/N=C/c1cc([N+](=O)[O-])ccc1N1CCCC1	3	1	1	-1	73*	-2
CCC(=O)Nc1ccc(N2CCN(Cc3ccccc3F)CC2)cc1	-12	-2	0	-3	-9	0
O=S(=O)(c1ccc(OCC(O)CN2CCc3ccccc3C2)cc1)N1CCOCC1 (stereo unspecified)	-11	6	-3	62*	-1	1
CC(C)OC(=O)c1cc(NC(=S)Nc2ccc([N+](=O)[O-])cc2)cc(C(=O)OC(C)C)c1	-7	-19	-2	100*	75*	-8
CCOc1ccc2nc(C)cc(Nc3ccc(N4CCOCC4)cc3)c2c1	-3	7	0	64*	-1	.
CCOC(=O)c1cnc2ccc(OCC)cc2c1N1CCN(c2ccccc2OC)CC1	-8	-40	-1	32	88*	-3
CC(=O)C1=C(C)NC(SCC(=O)c2ccc(Cl)cc2Cl)=C(C#N)C1c1ccco1 (stereo unspecified)	9	-27	1	61*	59	-11
COC(=O)c1cc(=O)n(Cc2ccc3c(c2)OCO3)c(=Nc2ccc(F)c(Cl)c2)s1	-14	-29	1	100*	-30	-1
Cc1c(C(=O)NCCc2ccccc2)oc2ccc(S(=O)(=O)N3CCC4(CC3)OCCO4)cc12	-10	-5	9.5*	17	57	1
COc1cc(/C=C/C(=O)c2c(O)cc(C)oc2=O)cc(OC)c1O	-4	-1	1	97*	18	-8
OC(COC(c1ccccc1)c1ccccc1)CN1CCCCC1 (stereo unspecified)	-1	-8	1	99*	0	2
SMILES	PKD1 inh	Arbovirus inh	Wee1 degr inh	Lmaj promast	CHOP inhibitor	Rad51 HR inh
O=S(=O)(c1ccc(Cl)c(NC(=S)N/N=C/c2ccc(O)cc2)c1)N1CCOCC1	-9	-7	4	88*	29	2
ClCc1ncc(-c2ccc(Cl)cc2)o1	-3	1	-1	9	-81	-36
O=C(Cn1nc(C(=O)O)c2ccccc2c1=O)Nc1ccc2c(c1)C(=O)c1ccccc1C2=O	.	.	2	.	-8	10
O=C(O)/C=C/C(=O)OC1CC2CCC1C2 (stereo unspecified)	.	.	7	.	17	8
COc1ccc(CCNC(=O)COc2ccc(N(C)S(=O)(=O)c3ccc(C)cc3)cc2)cc1OC	-7	4	-3	37	11	.
CCO[C@H]1OC(C(=O)NCc2ccccc2)=C[C@@H](c2cn(C(C)=O)c3ccccc23)[C@@H]1CCCO	11	-3	1	82*	36	-2
CCC(C)NC(=O)C(CCSC)NC(=O)c1ccccc1 (stereo unspecified)	-3	7	0	-1	5	-2
CSCC[C@H](NC(=O)OC(C)(C)C)c1nnc(SCc2cccc(F)c2)o1	7	-2	2	18	64	2
COc1c(F)c(F)c(C(=O)Nc2c(C)cc(Br)cc2C)c(F)c1F	-3	-11	-1	-2	4	4
CS(=O)(=O)N(CC(=O)NCc1ccco1)c1ccc(Cl)c(C(F)(F)F)c1	4	-1	3	76*	20	-1
O=C(NCC1CCCO1)c1ccc(Br)o1 (stereo unspecified)	1	3	6	-7	-2	41*
CCN(CC)S(=O)(=O)c1ccc(C)c(NC(=O)COC(=O)C=C(C)C)c1	.	.	-2	.	-1	8
Cc1ccoc1C(=O)Nc1ccc(CC(=O)O)cc1	-6	0	-2	-2	73*	-7
CC1(C)CN(c2cccc(Br)c2)C1=O	-2	-5	-1	3	-9	1
Cc1ccc2cc(CN(CCN(C)C)C(=O)Nc3ccc(Cl)cc3)c(=O)[nH]c2c1	3	-32	-2	29	2	.
CCC(NC(=O)C1(C)CC1(Br)Br)c1ccc(C)cc1 (stereo unspecified)	0	-2	-2	26	-11	-1
CCOC(=O)c1ccc(NC(=O)CCc2nc(-c3ccc(Cl)cc3)no2)cc1	5	-3	0	-2	73*	-3
N#C/C(=C(/O)c1ccc(Cl)c([N+](=O)[O-])c1)c1nc2ccccc2[nH]1	.	.	1	.	13	-8
CCOC(=O)CCCCCN(Cc1ccccc1)S(=O)(=O)c1ccc([N+](=O)[O-])cc1	-4	0	-2	97*	29	4
CC(Nc1cc(N2CCNCC2)ccc1[N+](=O)[O-])c1ccccc1 (stereo unspecified)	2	-35	3	100*	31	.
CN(C)CCC=C1c2ccccc2C=Cc2ccccc21	.	.	.	.	1	.
